How the values were obtained:
[1] = target: T1, Epidermal growth factor receptor (Homo sapiens, UniProt P00533); test: Inhibition of N-terminal 6His/TEV protease cleavage site-tagged wild type human EGFR using poly (Glu,Tyr) 4:1 as substrate after 1 hr by ELISA
NCI-H1975 = test: Antiproliferative activity against human NCI-H1975 cells harboring EGFR L858R/T790M double mutant after 72 hrs by SRB assay; type: functional, cell-based; settings: NCI-H1975, 72 h
Procedure, shortened: (§1)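 Cells were cultured in RPMI 1640 with 10% FBS and 1% penicillin-streptomycin at 37 °C in 5% CO2, and their EGFR gene was sequenced before use. They were exposed to a range of compound concentrations for 72 h, and growth was read by sulforhodamine B staining. IC50 came from non-linear regression with a sigmoidal dose-response model.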

A-431 = test: Antiproliferative activity against human A431 cells harboring wild type EGFR after 72 hrs by SRB assay; type: cell-based; settings: A-431, 72 h; procedure, shortened: as §1
[2] = target: Epidermal growth factor receptor (Homo sapiens, UniProt P00533, L858R/T790M); test: Inhibition of N-terminal 6His/TEV protease cleavage site-tagged human EGFR L858R/T790M double mutant (696 to 1022 residues) using poly (Glu,Tyr) 4:1 as substrate after 1 hr by ELISA
Chain of Epidermal growth factor receptor (Homo sapiens, UniProt P00533, L858R/T790M) (P00533 25-1210 T790M/L858R limits assumed): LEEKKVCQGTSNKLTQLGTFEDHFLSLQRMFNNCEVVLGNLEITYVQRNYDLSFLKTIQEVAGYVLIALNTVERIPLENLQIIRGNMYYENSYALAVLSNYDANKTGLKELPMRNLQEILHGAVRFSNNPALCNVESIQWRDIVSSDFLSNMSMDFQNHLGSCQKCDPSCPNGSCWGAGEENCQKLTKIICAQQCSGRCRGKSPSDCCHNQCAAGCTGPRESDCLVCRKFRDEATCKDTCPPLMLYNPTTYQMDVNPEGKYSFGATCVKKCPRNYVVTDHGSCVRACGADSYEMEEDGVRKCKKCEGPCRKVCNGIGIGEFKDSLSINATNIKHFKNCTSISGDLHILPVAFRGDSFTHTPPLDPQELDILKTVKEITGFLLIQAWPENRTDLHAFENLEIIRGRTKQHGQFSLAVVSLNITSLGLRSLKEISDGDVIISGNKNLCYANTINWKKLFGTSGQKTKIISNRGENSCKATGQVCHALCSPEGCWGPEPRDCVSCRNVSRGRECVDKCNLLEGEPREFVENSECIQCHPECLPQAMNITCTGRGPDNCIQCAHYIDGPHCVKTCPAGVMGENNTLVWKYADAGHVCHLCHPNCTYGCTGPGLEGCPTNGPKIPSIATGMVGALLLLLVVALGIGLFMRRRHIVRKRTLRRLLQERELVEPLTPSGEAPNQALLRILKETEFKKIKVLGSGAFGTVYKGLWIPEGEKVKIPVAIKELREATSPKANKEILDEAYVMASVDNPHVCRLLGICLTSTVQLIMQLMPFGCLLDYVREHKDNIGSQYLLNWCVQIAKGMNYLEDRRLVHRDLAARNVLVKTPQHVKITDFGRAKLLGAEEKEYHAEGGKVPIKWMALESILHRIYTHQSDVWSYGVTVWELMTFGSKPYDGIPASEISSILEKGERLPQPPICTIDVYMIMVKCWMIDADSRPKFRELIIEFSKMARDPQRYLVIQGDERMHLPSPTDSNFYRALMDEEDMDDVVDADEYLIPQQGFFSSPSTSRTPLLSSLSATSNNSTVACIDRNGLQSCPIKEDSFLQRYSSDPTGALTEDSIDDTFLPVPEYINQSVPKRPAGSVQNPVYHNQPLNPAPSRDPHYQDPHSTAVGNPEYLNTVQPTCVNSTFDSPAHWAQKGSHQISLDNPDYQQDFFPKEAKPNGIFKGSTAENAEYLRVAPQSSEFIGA

[3] = (§2) AUC (0 to infinity) in Sprague-Dawley rat at 5 mg/kg, iv by LC-MS/MS analysis; type: ADME, organism-based; set-up: dose 5 mg/kg, time infinity, route intravenous; settings: Sprague-Dawley, in vivo
Procedure, shortened: (§3)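 Male Sprague-Dawley rats (180-300 g, n = 3 per route) were given a single dose, either 5 mg/kg iv or 25 mg/kg by oral gavage. Vehicle was 5% DMSO, 40% PEG400 and saline. Orbital sinus blood (0.2 mL) was taken into heparinized tubes at 0 min to 24 h. Plasma was stored at -80 °C and assayed by LC-MS/MS, and PK parameters were then calculated.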

[4] = AUC (0 to infinity) in Sprague-Dawley rat at 25 mg/kg administered via oral gavage by LC-MS/MS analysis; type: ADME, organism-based; set-up: dose 25 mg/kg, route oral, time infinity; settings: in vivo; procedure, shortened: as §3
[5] = Cmax in Sprague-Dawley rat at 5 mg/kg, iv by LC-MS/MS analysis; type: ADME, organism-based; set-up: dose 5 mg/kg, route intravenous; settings: in vivo; procedure, shortened: as §3
[6] = Cmax in Sprague-Dawley rat at 25 mg/kg administered via oral gavage by LC-MS/MS analysis; type: ADME, organism-based; set-up: dose 25 mg/kg, route oral; settings: in vivo; procedure, shortened: as §3
[7] = (§4) Apparent clearance in Sprague-Dawley rat at 5 mg/kg, iv by LC-MS/MS analysis; type: ADME, organism-based; settings: Sprague-Dawley, in vivo, read-out: CL(app) (converted); procedure, shortened: as §3
[8] = Tmax in Sprague-Dawley rat at 25 mg/kg administered via oral gavage by LC-MS/MS analysis; type: ADME, organism-based; settings: in vivo; procedure, shortened: as §3
[9] = Oral bioavailability in Sprague-Dawley rat at 25 mg/kg administered via gavage by LC-MS/MS analysis; type: ADME, organism-based; settings: in vivo; procedure, shortened: as §3
[10] = target: T1, Epidermal growth factor receptor; test: Inhibition of EGF-stimulated wild type EGFR phosphorylation in human A431 cells at 3 to 300 nM preincubated for 4 hrs followed by EGF stimulation measured after 10 mins by Western blot analysis; settings: a431, 10 min, 0.3 µM
[11] = target: T1, Epidermal growth factor receptor; test: Inhibition of EGF-stimulated wild type EGFR in human A431 cells assessed as decrease in ERK phosphorylation at 3 to 300 nM preincubated for 4 hrs followed by EGF stimulation measured after 10 mins by Western blot analysis; settings: a431, 10 min, 0.3 µM
Rattus norvegicus [12] = test: as §2; type: ADME, organism-based; set-up: dose 5 mg/kg, time infinity, route intravenous; settings: in vivo; procedure, shortened: as §3
Rattus norvegicus [13] = test: as §4; type: ADME, organism-based; settings: in vivo; procedure, shortened: as §3

T1 sequence (P00533 whole entry): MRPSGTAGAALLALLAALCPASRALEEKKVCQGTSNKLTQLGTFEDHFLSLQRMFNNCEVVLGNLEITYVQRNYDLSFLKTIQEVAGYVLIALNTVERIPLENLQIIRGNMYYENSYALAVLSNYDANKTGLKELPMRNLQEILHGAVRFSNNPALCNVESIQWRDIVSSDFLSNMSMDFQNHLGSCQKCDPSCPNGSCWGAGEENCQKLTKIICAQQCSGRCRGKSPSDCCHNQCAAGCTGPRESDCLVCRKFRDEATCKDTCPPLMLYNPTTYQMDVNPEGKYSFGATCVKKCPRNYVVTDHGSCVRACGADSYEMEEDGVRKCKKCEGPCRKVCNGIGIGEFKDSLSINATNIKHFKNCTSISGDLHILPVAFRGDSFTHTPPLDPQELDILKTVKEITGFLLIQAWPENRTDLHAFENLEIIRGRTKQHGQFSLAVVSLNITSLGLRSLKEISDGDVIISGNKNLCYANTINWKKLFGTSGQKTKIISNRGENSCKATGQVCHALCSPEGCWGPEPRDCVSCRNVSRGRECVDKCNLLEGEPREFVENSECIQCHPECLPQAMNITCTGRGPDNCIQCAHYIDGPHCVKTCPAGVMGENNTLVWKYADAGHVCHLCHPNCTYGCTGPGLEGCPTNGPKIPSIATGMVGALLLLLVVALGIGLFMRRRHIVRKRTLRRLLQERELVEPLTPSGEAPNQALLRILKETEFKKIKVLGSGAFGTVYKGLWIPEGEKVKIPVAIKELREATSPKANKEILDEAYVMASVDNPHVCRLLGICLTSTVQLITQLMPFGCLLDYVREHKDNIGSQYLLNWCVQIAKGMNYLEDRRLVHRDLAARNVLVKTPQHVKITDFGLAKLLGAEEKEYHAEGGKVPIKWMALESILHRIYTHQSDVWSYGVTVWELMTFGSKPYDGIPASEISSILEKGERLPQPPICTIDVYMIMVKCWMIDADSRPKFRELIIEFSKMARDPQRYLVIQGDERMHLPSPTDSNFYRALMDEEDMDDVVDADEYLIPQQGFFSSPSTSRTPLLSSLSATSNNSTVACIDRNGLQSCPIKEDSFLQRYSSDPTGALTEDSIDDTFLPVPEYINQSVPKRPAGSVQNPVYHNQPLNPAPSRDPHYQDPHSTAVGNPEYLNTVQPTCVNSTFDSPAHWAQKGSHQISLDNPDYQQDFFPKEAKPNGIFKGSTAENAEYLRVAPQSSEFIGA

## C=CC(=O)Nc1cccc(-n2c(=O)cc(C)c3cnc(Nc4ccc(N5CCN(C)CC5)cc4OC)nc32)c1
[1]
  IC50: 330 nM
NCI-H1975
  IC50: 2 nM
A-431
  IC50: 1400 nM

## C=CC(=O)Nc1cccc(-n2c(=O)cc(C)c3cnc(Nc4nc5c(s4)CN(C)CC5)nc32)c1
[1]
  IC50: 550 nM
[2]
  IC50: 2.5 nM
NCI-H1975
  IC50: 8 nM
A-431
  IC50: 2700 nM

## C=CC(=O)Nc1cccc(-n2c(=O)cc(C)c3cnc(Nc4cnn(C5CCN(C)CC5)c4)nc32)c1
[1]
  IC50: 166 nM
[2]
  IC50: 1.8 nM
NCI-H1975
  IC50: 14 nM
A-431
  IC50: 3520 nM

## C=CC(=O)Nc1cccc(-n2c(=O)cc(C)c3cnc(Nc4ccc(N5CCN(C)CC5)cc4OC)nc32)c1.CS(=O)(=O)O
[3]
  AUC(0-inf): 450 ng·h/mL
[4]
  AUC(0-inf): 243 ng·h/mL
[5]
  Cmax: 1370 ng/mL
[6]
  Cmax: 83.1 ng/mL
[7]
  clearance: 190 mL/min/kg
[8]
  Tmax: 1.56 h
[9]
  bioavailability: 10.8%

## C=CC(=O)Nc1cc(-n2c(=O)cc(C)c3cnc(Nc4ccc(N5CCN(C)CC5)cc4OC)nc32)cc(C(F)(F)F)c1.CS(=O)(=O)O
[3]
  AUC(0-inf): 831 ng·h/mL
[4]
  AUC(0-inf): 671 ng·h/mL
[5]
  Cmax: 2460 ng/mL
[6]
  Cmax: 161 ng/mL
[7]
  clearance: 102 mL/min/kg
[8]
  Tmax: 2 h
[9]
  bioavailability: 16.1%

## C=CC(=O)Nc1cc(-n2c(=O)cc(C)c3cnc(Nc4ccc(N5CCN(C)CC5)cc4OC)nc32)cc(C(F)(F)F)c1
[1]
  IC50: 182 nM
[2]
  IC50: 2 nM
NCI-H1975
  IC50: 40 nM
A-431
  IC50: 1390 nM
[10]
  inhibition (INH): Not Active
[11]
  inhibition (INH): Not Active

## C=CC(=O)Nc1cccc(-n2c(=O)cc(C)c3cnc(Nc4ccc(N5CC(C)N(C)C(C)C5)cc4OC)nc32)c1 (centres undefined)
NCI-H1975
  IC50: 4 nM
A-431
  IC50: 1670 nM

## C=CC(=O)N1CC[C@@H](n2c(=O)cc(C)c3cnc(Nc4ccc(N5CCN(C)CC5)cc4OC)nc32)C1
NCI-H1975
  IC50: 5200 nM
A-431
  IC50: > 10000 nM

## C=CC(=O)Nc1cc(C)cc(-n2c(=O)cc(C)c3cnc(Nc4ccc(N5CCN(C)CC5)cc4OC)nc32)c1
[1]
  IC50: 208 nM
[2]
  IC50: 1.8 nM
NCI-H1975
  IC50: 6 nM
A-431
  IC50: 3250 nM

## C=CC(=O)Nc1cccc(-n2c(=O)cc(C)c3cnc(Nc4ccc(N5CCN(C)C(C)C5)cc4OC)nc32)c1.CS(=O)(=O)O (centres undefined)
[3]
  AUC(0-inf): 433 ng·h/mL
[4]
  AUC(0-inf): 526 ng·h/mL
[5]
  Cmax: 1330 ng/mL
[6]
  Cmax: 155 ng/mL
[7]
  clearance: 197 mL/min/kg
[8]
  Tmax: 1.67 h
[9]
  bioavailability: 24.3%

## C=CC(=O)Nc1cc(-n2c(=O)cc(C)c3cnc(Nc4ccc(N5CC(C)N(C)C(C)C5)cc4OC)nc32)cc(C(F)(F)F)c1 (centres undefined)
[1]
  IC50: 97 nM
[2]
  IC50: 3.3 nM
NCI-H1975
  IC50: 30 nM
A-431
  IC50: 1130 nM

## C=CC(=O)Nc1cc(C(C)C)cc(-n2c(=O)cc(C)c3cnc(Nc4ccc(N5CCN(C)CC5)cc4OC)nc32)c1
[1]
  IC50: 24 nM
[2]
  IC50: 2.4 nM
NCI-H1975
  IC50: 120 nM
A-431
  IC50: 1440 nM

## C=CC(=O)Nc1cccc(-n2c(=O)cc(C)c3cnc(Nc4cnn(CCN(C)C)c4)nc32)c1
[1]
  IC50: 445 nM
[2]
  IC50: 4.2 nM
NCI-H1975
  IC50: 289 nM
A-431
  IC50: 4000 nM

## C=CC(=O)Nc1cc(-n2c(=O)cc(C)c3cnc(Nc4ccc(N5CCN(C)CC5)cc4OC)nc32)ccc1C
[1]
  IC50: 36.9 nM
[2]
  IC50: 2.3 nM
NCI-H1975
  IC50: 81 nM
A-431
  IC50: 3620 nM

## C=CC(=O)Nc1cccc(-n2c(=O)cc(C)c3cnc(Nc4ccc(N5CCN(C)CC5)nc4)nc32)c1
[1]
  IC50: 46.8 nM
[2]
  IC50: 1.4 nM
NCI-H1975
  IC50: 64 nM
A-431
  IC50: 2380 nM

## C=CC(=O)Nc1cc(F)cc(-n2c(=O)cc(C)c3cnc(Nc4ccc(N5CCN(C)CC5)cc4OC)nc32)c1
[1]
  IC50: 26 nM
[2]
  IC50: 0.8 nM
NCI-H1975
  IC50: 0.1 nM
A-431
  IC50: 817 nM

## C=CC(=O)Nc1cccc(-n2c(=O)cc(C)c3cnc(Nc4ccc(N5CCN(C)C(C)C5)cc4OC)nc32)c1 (centres undefined)
[1]
  IC50: 169 nM
[2]
  IC50: 1.2 nM
NCI-H1975
  IC50: 18 nM
A-431
  IC50: 706 nM

## C=CC(=O)N1CC[C@H](n2c(=O)cc(C)c3cnc(Nc4ccc(N5CCN(C)CC5)cc4OC)nc32)C1
NCI-H1975
  IC50: 762 nM
A-431
  IC50: > 10000 nM

## C=CC(=O)Nc1cc(-n2c(=O)cc(C)c3cnc(Nc4ccc(N5CC(C)N(C)C(C)C5)cc4OC)nc32)cc(C(F)(F)F)c1.CS(=O)(=O)O (centres undefined)
[3]
  AUC(0-inf): 410 ng·h/mL
[4]
  AUC(0-inf): 89.7 ng·h/mL
[5]
  Cmax: 592 ng/mL
[6]
  Cmax: 17.4 ng/mL
[7]
  clearance: 205 mL/min/kg
[8]
  Tmax: 6 h
[9]
  bioavailability: 4.38%

## C=CC(=O)Nc1cc(-n2c(=O)cc(C)c3cnc(Nc4ccc(N5CCN(C)C(C)C5)cc4OC)nc32)cc(C(F)(F)F)c1.CS(=O)(=O)O (centres undefined)
Rattus norvegicus [12]
  AUC: 398.48 µg·h/L
[4]
  AUC(0-inf): 111 ng·h/mL
[5]
  Cmax: 259 ng/mL
[6]
  Cmax: 21.4 ng/mL
Rattus norvegicus [13]
  CL(app): 2.25 L/h/kg
[8]
  Tmax: 1.67 h
[9]
  bioavailability: 5.58%

## C=CC(=O)Nc1cc(Br)cc(-n2c(=O)cc(C)c3cnc(Nc4ccc(N5CCN(C)CC5)cc4OC)nc32)c1
[1]
  IC50: 57 nM
[2]
  IC50: 1.8 nM
NCI-H1975
  IC50: 4 nM
A-431
  IC50: 1150 nM

## C=CC(=O)Nc1cc(-n2c(=O)cc(C)c3cnc(Nc4ccc(N5CCN(C)CC5)cc4OC)nc32)cc(C(C)(C)C)c1
[1]
  IC50: > 1000 nM
[2]
  IC50: 17.7 nM
NCI-H1975
  IC50: 197 nM
A-431
  IC50: 660 nM

## C=CC(=O)N1CCC(n2c(=O)cc(C)c3cnc(Nc4ccc(N5CCN(C)CC5)cc4OC)nc32)CC1
[1]
  IC50: > 1000 nM
[2]
  IC50: > 1000 nM
NCI-H1975
  IC50: 2240 nM
A-431
  IC50: > 10000 nM

## C=CC(=O)Nc1cc(CC)cc(-n2c(=O)cc(C)c3cnc(Nc4ccc(N5CCN(C)CC5)cc4OC)nc32)c1
[1]
  IC50: 472 nM
[2]
  IC50: 3.4 nM
NCI-H1975
  IC50: 142 nM
A-431
  IC50: 1050 nM

## C=CC(=O)Nc1cccc(-n2c(=O)cc(C)c3cnc(Nc4ccc(N5CC(C)N(C)C(C)C5)cc4OC)nc32)c1.CS(=O)(=O)O (centres undefined)
[3]
  AUC(0-inf): 622 ng·h/mL
[4]
  AUC(0-inf): 613 ng·h/mL
[5]
  Cmax: 772 ng/mL
[6]
  Cmax: 64.4 ng/mL
[7]
  clearance: 135 mL/min/kg
[8]
  Tmax: 4 h
[9]
  bioavailability: 13.3%

## C=CC(=O)Nc1cc(-n2c(=O)cc(C)c3cnc(Nc4ccc(N5CCN(C)C(C)C5)cc4OC)nc32)cc(C(F)(F)F)c1 (centres undefined)
[1]
  IC50: 66 nM
[2]
  IC50: 1.6 nM
NCI-H1975
  IC50: 12 nM
A-431
  IC50: 1710 nM

## C=CC(=O)Nc1cc(Cl)cc(-n2c(=O)cc(C)c3cnc(Nc4ccc(N5CCN(C)CC5)cc4OC)nc32)c1
[1]
  IC50: 33.1 nM
[2]
  IC50: 0.6 nM
NCI-H1975
  IC50: 7 nM
A-431
  IC50: 1430 nM

## C=CC(=O)N1CCC(Cn2c(=O)cc(C)c3cnc(Nc4ccc(N5CCN(C)CC5)cc4OC)nc32)C1 (racemic)
[1]
  IC50: > 1000 nM
[2]
  IC50: 63.8 nM
NCI-H1975
  IC50: 305 nM
A-431
  IC50: > 10000 nM

## C=CC(=O)Nc1cccc(Nc2nc(Nc3ccc(N4CCN(C(C)=O)CC4)cc3OC)ncc2C(F)(F)F)c1 [ROCILETINIB]
NCI-H1975
  IC50: 42 nM
A-431
  IC50: 1540 nM

Reference: ChEMBL document CHEMBL4000215, “A structure-guided optimization of pyrido[2,3-d]pyrimidin-7-ones as selective inhibitors of EGFRL858R/T790M mutant with improved pharmacokinetic properties” (Eur J Med Chem, 2017)
